The values below come from ChEMBL document CHEMBL3792366, “Role of disulfide linkage in action of bis(dialkylaminethiocarbonyl)disulfides as potent double-Edged microbicidal spermicide: Design, synthesis and biology” (Eur J Med Chem, 2016).

The test system of assay [1] is Trichomonas vaginalis. Description: Potency index, ratio of metronidazole MIC to compound MIC for metronidazole-resistant trophozoite stage of Trichomonas vaginalis ATCC 50143. Type of assay: functional.
The test system of assay [2] is Sporothrix schenckii. Description: Antifungal activity against Sporothrix schenckii after 48 hrs by broth microdilution method. Type of assay: functional. In short, it runs like this:
(§1)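 NCCLS broth microdilution in RPMI 1640 buffered with MOPS; starting inoculum 1–5 × 10^3 CFU/mL; plates incubated at 35 °C; MIC read after 48 h.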
Background: In broth dilution the organism is exposed to a series of concentrations in liquid medium.

Assay [3] can be described thus: Spermicidal activity in human sperms assessed as motility measured within 30 secs by phase contrast microscopy. Type of assay: functional, Sperm. In short, it runs like this: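 Liquefied human semen (0.05 mL) was added to 0.25 mL test solution and vortexed 10 s at low speed. Motile sperm were scored visually under phase contrast in five fields within 30 s; assays in triplicate; MEC = minimum effective concentration.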

Assay [4] concerns Trichomonas vaginalis. Description: Antitrichomonas activity against metronidazole-resistant trophozoite stage of Trichomonas vaginalis ATCC 50143 assessed as cell viability under anaerobic condition after 48 hrs by trypan blue exclusion assay. Type of assay: functional. Conditions: ATCC 50143, 48 h. Put shortly: (§2)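 Log-phase T. vaginalis grown in TYM with 10% FCS, vitamin mix and penicillin/streptomycin at 37 °C. Compounds were made as 100 µg/mL DMSO stocks and serially diluted in TYM down to 0.1 µg/mL; DMSO/TYM served as vehicle. Parasites were incubated anaerobically at 37 °C, and viability was checked by trypan blue exclusion from 3 to 48 h. MIC = lowest concentration killing all cells by 48 h; each test was repeated three times.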

For assay [5], the system named is Candida parapsilosis. Description: Antifungal activity against Candida parapsilosis ATCC 22019 after 48 hrs by broth microdilution method. Type of assay: functional. Conditions: Lodderomyces parapsilosis, ATCC 22019, 48 h. In short, it runs like this: as §1
The subject of assay [6] is Trichomonas vaginalis. Description: Antitrichomonas activity against trophozoite stage of Trichomonas vaginalis clinical isolate assessed as cell viability under anaerobic condition after 48 hrs by trypan blue exclusion assay. Type of assay: functional. In short, it runs like this: as §2
Assay [7] concerns Candida albicans. Description: Antifungal activity against Candida albicans after 48 hrs by broth microdilution method. Type of assay: functional. In short, it runs like this: as §1
The test system of assay [8] is Trichophyton mentagrophytes. Description: Antifungal activity against Trichophyton mentagrophytes after 48 hrs by broth microdilution method. Type of assay: functional. In short, it runs like this:
as §1

Assay [9] concerns Cryptococcus neoformans. Description: Antifungal activity against Cryptococcus neoformans after 48 hrs by broth microdilution method. Type of assay: functional. Put shortly:
as §1

Assay [10] relates to Trichomonas vaginalis. Description: Selectivity ratio of MIC for metronidazole-resistant trophozoite stage of Trichomonas vaginalis ATCC 50143 to MIC for metronidazole-susceptible trophozoite stage of Trichomonas vaginalis. Type of assay: functional.
Assay [11] can be described thus: Selectivity index, ratio of IC50 for Lactobacillus jensenii ATCC 25258 to MIC for metronidazole resistant trophozoite stage of Trichomonas vaginalis ATCC 50143.
Assay [12] is described as follows: Toxicity in Lactobacillus jensenii ATCC 25258 after 72 hrs.
The nature of assay [13]: Selectivity index, ratio of IC50 for Lactobacillus jensenii ATCC 25258 to MIC for trophozoite stage of Trichomonas vaginalis clinical isolate.
Assay [14] concerns HeLa. Description: Cytotoxicity against human HeLa cells after 5 hrs by lactate dehydrogenase release assay. Type of assay: cell-based. Put shortly:
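HeLa cells were seeded at 2×10^4/well in triplicate and grown 24 h at 37 °C in 5% CO2. The DMEM was then replaced with medium holding serially diluted compound, and plates were incubated 5 h. LDH release in the supernatant was measured colorimetrically at 490 nm, and IC50 was derived from it.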

In assay [15] the test system is Trichomonas vaginalis. Description: Antitrichomonas activity against metronidazole-susceptible Trichomonas vaginalis in sc dosed mouse assessed as pustule formation at 5 ug administered daily measured after 7 days (reference value: 190 mm'2). Type of assay: functional.
The subject of assay [16] is Trichomonas vaginalis. Description: Antitrichomonas activity against metronidazole-susceptible Trichomonas vaginalis in sc dosed mouse assessed as pustule formation at 5 ug administered daily measured after 5 days (reference value: 109 mm'2). Type of assay: functional.
In assay [17] the test system is Trichomonas vaginalis. Description: Antitrichomonas activity against metronidazole-susceptible Trichomonas vaginalis in sc dosed mouse assessed as spleen weight at 5 ug administered daily measured after 7 days (reference value: 0.59 g). Type of assay: functional.

≈ marks a conversion by molar mass, not a printed value. Where only a bound is given, the exact number is not on record here.

As usually defined, the MIC is the smallest concentration in the dilution series that meets the test's criterion for growth inhibition. Take `CN(Cc1ccccc1)C(=S)SSC(=S)N(C)Cc1ccccc1`: the Ratio in assay [1] was 4. In addition, the minimal inhibitory concentration (MIC) in [2] was 31.8 µM (≈ 12.5 µg/mL); in assay [4], 31.8 µM (≈ 12.5 µg/mL); in [5], above 127 µM; in assay [6], 7.9 µM (≈ 3.1 µg/mL); in assay [7] it was 31.8 µM (≈ 12.5 µg/mL); in assay [8], 63.6 µM (≈ 25 µg/mL). The same molecule displayed a minimum inhibitory concentration (MIC) in assay [9] of 7.9 µM (≈ 3.1 µg/mL). The MEC in [3] is recorded as above 1%. The Selectivity ratio in assay [10] is on record as 4.
In the case of `CC1CCN(C(=S)SSC(=S)N2CCC(C)CC2)CC1`, in assay [1], the Ratio was 4. Moreover, the MIC in assay [2] stood at 35.8 µM (≈ 12.5 µg/mL); in assay [4], 35.8 µM (≈ 12.5 µg/mL); in assay [5], 143 µM (≈ 49.9 µg/mL); in [6], 35.8 µM (≈ 12.5 µg/mL); in assay [7] it was 17.9 µM (≈ 6.24 µg/mL); in assay [8], 35.8 µM (≈ 12.5 µg/mL). Also, it took 8.9 µM (≈ 3.1 µg/mL) to inhibit growth in [9] (MIC). The MEC in [3] stood at 1%.
Turning to `S=C(SSC(=S)N1CCCC1)N1CCCC1` [BIS(PYRROLIDINYLTHIOCARBONYL)DISULFIDE], the Ratio in assay [1] came out at 16. Moreover, the minimal inhibitory concentration (MIC) in [2] was 21.3 µM (≈ 6.23 µg/mL); in assay [4], 10.6 µM (≈ 3.1 µg/mL); in assay [5], 21.3 µM (≈ 6.23 µg/mL); in assay [6] it was 10.6 µM (≈ 3.1 µg/mL); in assay [7] it was 10.6 µM (≈ 3.1 µg/mL); in assay [8] it was 10.6 µM (≈ 3.1 µg/mL). In addition, the minimal inhibitory concentration (MIC) in assay [9] was 2.6 µM (≈ 0.761 µg/mL). The MEC in assay [3] is listed as 1%.
For orientation: IC50 means the concentration that inhibits the measured activity by half. A higher IC50 goes with lower potency. As to `S=C(SCCN1CCCC1)N1CCN(C(=S)SSC(=S)N2CCN(C(=S)SCCN3CCCC3)CC2)CC1`, the Selectivity Index in [11] was above 18; in [13] it was 58. In addition, the minimal inhibitory concentration (MIC) in assay [2] was 74.7 µM (≈ 50 µg/mL); in assay [4], above 149 µM; in assay [5] it was 74.7 µM (≈ 50 µg/mL); in assay [6] it was 46.7 µM (≈ 31.2 µg/mL); in assay [7] it was 74.7 µM (≈ 50 µg/mL); in assay [8], 74.7 µM (≈ 50 µg/mL). In addition, the MIC in [9] was found to be 74.7 µM (≈ 50 µg/mL). The MEC in assay [3] is 0.002%. For the same molecule, the IC50 in assay [12] turned out to be 6.08 mM; in assay [14], 2.74 mM.
On to `CCOC(=O)N1CCN(C(=S)SSC(=S)N2CCN(C(=O)OCC)CC2)CC1`, for which, in assay [1], the Ratio is recorded as 8. For the same molecule, the MIC in [2] stood at 107 µM (≈ 49.8 µg/mL); in [4], 13.3 µM (≈ 6.21 µg/mL); in [5] it was 53.4 µM (≈ 24.9 µg/mL); in [6], 13.3 µM (≈ 6.21 µg/mL); in assay [7] it was 53.4 µM (≈ 24.9 µg/mL); in assay [8], 107 µM (≈ 49.8 µg/mL). In assay [9], the MIC is 26.7 µM (≈ 12.5 µg/mL). In assay [3], the MEC was found to be 1%.
`S=C(SSC(=S)N1CCCCCC1)N1CCCCCC1`: the Ratio in assay [1] is listed as 4. The MIC was 17.9 µM (≈ 6.24 µg/mL) in assay [2]; 35.8 µM (≈ 12.5 µg/mL) in [4]; 143 µM (≈ 49.9 µg/mL) in [5]; 286 µM (≈ 99.7 µg/mL) in assay [6]; 8.9 µM (≈ 3.1 µg/mL) in [7]; 17.9 µM (≈ 6.24 µg/mL) in assay [8]. The molecule further came in with an MIC in [9] of 4.4 µM (≈ 1.53 µg/mL). The MEC in [3] is listed as above 1%.
Take `S=C(SSC(=S)N1CCN(CCN2CCOCC2)CC1)N1CCN(CCN2CCOCC2)CC1`: the Ratio in assay [1] is reported as 2. Besides, the Selectivity Index worked out at 3 in assay [11] and 7 in assay [13]. Besides, the MIC is 91 µM (≈ 49.9 µg/mL) in assay [2]; 45.5 µM (≈ 25 µg/mL) in assay [4]; above 91 µM in assay [5]; 22.7 µM (≈ 12.5 µg/mL) in assay [6]; above 91 µM in [7]; 91 µM (≈ 49.9 µg/mL) in assay [8]. Further, the minimum inhibitory concentration (MIC) in [9] was above 91 µM. The MEC in assay [3] is reported as 0.005%. Besides, the results for the IC50 in [12] and in assay [14] were 6.48 mM and 0.169 mM, respectively.
Turning to `Cc1ncc([N+](=O)[O-])n1CCO` [METRONIDAZOLE], the minimum inhibitory concentration (MIC) was determined as 292 µM (≈ 50 µg/mL) in [4] and 11.6 µM (≈ 1.99 µg/mL) in assay [6]. Besides, the results for the Activity in assay [15], in assay [16] and in assay [17] were 7.59 mm2, 15 mm2 and 0.5 g, respectively. Further, the Selectivity ratio in [10] came out at 25.
